Screening data (PubChem)
An excerpt weighted towards active compounds, which were near 3.8% of everything screened.
KCNK9 block = blocks the human KCNK9 two-pore domain potassium channel | Q9NPC2 | HEK293 KCNK9, FluxOR thallium flux fluorescence; active compounds read low | B-score at 10 µM | 310,000 compounds, 1.2% hits | AID 488922;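 active = ratio B-score over 3 SD below the library mean, with starting fluorescence within 5 SD of its mean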;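 also: negative B-score means less thallium flux so channel inhibition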
Target sequence (Q9NPC2 whole entry, looked up, the tested form may be a part): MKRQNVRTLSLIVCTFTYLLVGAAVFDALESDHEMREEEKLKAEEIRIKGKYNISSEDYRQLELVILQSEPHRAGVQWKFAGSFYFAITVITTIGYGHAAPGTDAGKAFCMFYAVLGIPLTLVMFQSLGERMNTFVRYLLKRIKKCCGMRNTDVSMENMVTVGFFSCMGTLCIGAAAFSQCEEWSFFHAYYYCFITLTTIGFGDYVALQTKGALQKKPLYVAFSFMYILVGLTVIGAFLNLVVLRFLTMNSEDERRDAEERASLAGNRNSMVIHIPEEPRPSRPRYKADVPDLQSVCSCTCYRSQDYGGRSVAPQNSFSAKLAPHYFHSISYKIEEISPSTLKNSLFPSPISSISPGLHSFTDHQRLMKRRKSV
KCNQ1 pot = human KCNQ1 channel potentiation or activation; P51787; CHO-K1 KCNQ1, thallium flux FluxOR fluorescence; active compounds read high; B-score at 10 µM; 310,000 compounds, 0.35% hits; AID 2648;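 active = fluorescence ratio B-score, a plate-corrected score, at least three library SD, with initial intensity B-score within 5 SD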
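Schedule – 37 °C overnight plating, 90-min dark dye load, 20-min compound pretreatment · System – stable KCNQ1 CHO-K1 line · Probe or stimulus – thallium- and potassium-containing depolarizing buffer · Measured by – kinetic FluxOR fluorescence, 10 s baseline plus 110 s post-stimulus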
KCNQ1 inh = human KCNQ1 channel inhibition; P51787; CHO-K1 KCNQ1, FluxOR thallium flux fluorescence; active compounds read high; B-score at 10 µM; 310,000 compounds, 1.3% hits;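 active = compounds whose thallium flux B-score, printed positive for inhibition, exceeds three library SD while starting fluorescence stays within three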;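 also: channel opened by potassium depolarization with thallium stimulus after 20 min compound exposure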
Kir21 inh = inhibitors of mouse Kir2.1 inward-rectifier potassium channel; B-score at 10 µM; HEK293-Kir2.1, FluxOR thallium flux fluorescence; active compounds read low; AID 1672; 310,000 compounds, 0.85% hits; P35561;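 active = fluorescence ratio B-score at or below minus 3 SD of library scores, with starting-brightness B-score within 2 SD, cut at about -4.2 in these data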;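 also: channel flux triggered by added potassium and thallium sulfate stimulus; B-score of peak minus minimum fluorescence over baseline after thallium stimulus; more negative B-score means stronger Kir2.1 block with less thallium influx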
hERG rescue = compounds protecting human hERG from proarrhythmic drug block; CHO-hERG, FluxOR thallium flux, dofetilide IC70 present; Q12809; 310,000 compounds, 0.51% hits; activation (rescue from dofetilide block), less the hit threshold, % at 10 µM; AID 1511;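 active = activation above the mean of controls blocked by dofetilide plus 5 SD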;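 also: thallium influx through hERG after potassium depolarization seen as dye fluorescence rise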
KCNK3 block = human KCNK3 channel inhibition, primary screen; B-score at 10 µM; AID 602410; O14649; 340,000 compounds, 0.84% hits; CHO-KCNK3 thallium flux, FluxOR fluorescence; active compounds read low;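 active = B-score under library mean minus 4 SD, starting fluorescence ratio at most library mean plus 5 SD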;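 also: more negative B-score means stronger inhibition of thallium flux through KCNK3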
Of the large screens only hits and unclear results are named; the others gave an inactive call.

CC(C)N(C(=S)NC1CCCCC1)c1ccccc1	none (no result: KCNK3 block)
COc1ccccc1NS(=O)(=O)c1cccc(C(=O)NCC2(N3CCCCC3)CCCCC2)c1	none (no result: KCNK9 block, KCNQ1 pot, KCNQ1 inh, Kir21 inh, hERG rescue)
CCOC(=O)c1c(NC(=O)Cn2nnc3ccccc32)sc2c1CCC(C)C2 (stereo not given)	none
CCOC(=O)CSc1nc2c(sc(=S)n2-c2ccc(CC)cc2)c(=O)[nH]1	KCNQ1 inh 6
Cc1cnc(C(=O)OCc2ccc(Br)cc2)cn1	none
Fc1cccc2sc(Nc3nc4cc5c(cc4s3)OCO5)nc12	hERG rescue 13.3
COc1ccc(-c2noc(CN(C)C(=O)c3ccoc3C)n2)cc1OC	none
Cc1ccc(C2NC(c3ccc(C)cc3)C(C)C(=O)C2C)cc1 (stereo not given)	KCNK9 block -7.02
COc1ccc(Cl)cc1Nc1nc(C)nc2c1nnn2Cc1ccccc1	none
CC1(C)SC(=S)N(NC(=O)Nc2ccccc2)C1N(O)C(=O)Nc1cccc2ccccc12 (stereo not given)	KCNQ1 inh 9
Cc1ccc(C(=O)N2CCN(S(=O)(=O)c3ccccc3)CC2)s1	none
CC1CCCC(NC(=O)COC(=O)CCC(=O)c2ccc(F)cc2)C1C (stereo not given)	none (no result: KCNK9 block, KCNQ1 pot, KCNQ1 inh, Kir21 inh, hERG rescue)
COc1ccc(NC(=O)/C(Cl)=C(/Cl)S(=O)(=O)Cc2ccccc2)cn1	Kir21 inh -5
c1ccc(-c2csc3nnc(SCc4ccc5c(c4)OCO5)n23)cc1	Kir21 inh -4.3
Cn1nnnc1SCc1ccc(C(=O)Nc2nccs2)cc1	none
CCOC(=O)CNC(=O)CSc1nc(Cc2cccs2)nc2ccccc12	hERG rescue 5.2
CN(Cc1ccccc1)C1=CC(=[N+]2CCCCC2)CC(C)(C)C1	KCNQ1 inh 6
S=c1[nH]c(-c2ccccc2)cn1/N=C/c1cccc2ccccc12	KCNQ1 pot 14, hERG rescue 68.7
CC(C)OC(=O)CN1C(=O)S/C(=C/c2ccc(N3CCCCC3)o2)C1=O	KCNK9 block -7.83
CC(CC12CC3CC(CC(C3)C1)C2)NCc1ccccc1O (stereo not given)	KCNQ1 inh 6, Kir21 inh -5
O=c1c2ccccc2nc(-c2cccc(Cl)c2)n1O	KCNQ1 pot 13, hERG rescue 23
CCCN(Cc1nnc(-c2ccccc2Cl)o1)C(=O)c1oc2ccccc2c1C	KCNQ1 inh 6
COc1ccc(C(C)=O)cc1CSc1ccc(S(=O)(=O)N2CCOCC2)cn1	none (no result: KCNK9 block, KCNQ1 pot, KCNQ1 inh, Kir21 inh, hERG rescue)
CCC(=O)Oc1ccc(C/C(=N\O)c2ccc(O)cc2O)o1	KCNQ1 inh 7
Cc1noc(C)c1COc1ccccc1C(=O)NCCOc1ccccc1F	none (no result: KCNK9 block, KCNQ1 pot, KCNQ1 inh, Kir21 inh, hERG rescue)
COc1cccc(NC(=S)N(CCCN2CCCC2)Cc2cccn2Cc2ccc(Cl)cc2)c1	Kir21 inh -8.5
CC(C)N1CCc2c(sc(NC(=O)c3ccc4ccccc4c3)c2C(N)=O)C1	KCNK9 block -7.94
CC[n+]1ccccc1/C=C/c1ccc(N(C)C)cc1	KCNQ1 inh 8
CSc1ccccc1C(=O)Nc1cc(C)cc(C)c1	none
CCn1nc(C)c([N+](=O)[O-])c1C(=O)NNC(=O)c1ccc(Cl)cc1	none
CC(=O)OCc1c(C(F)(F)F)nn(C)c1Sc1ccccc1	none
CC1CN(c2nnc(-c3ccccc3)c3ccccc23)CC(C)O1 (stereo not given)	none
O=C(CCCn1nnnc1CN1CCOCC1)N1CCC(c2ccc(F)cc2)C1 (stereo not given)	none
CCOC(=O)c1cc(CC)sc1NC(=O)CCC(=O)O	none
CCN(CC)CCCNC(=O)c1cc2c(Cl)nc3ccccc3c2s1	none
COc1ccc(OC)c(NC(=O)CN(C)CC(=O)Nc2ccccc2Br)c1	none
C/C(=N\N(c1ccccc1)c1ccccc1)c1ccc(O)cc1	Kir21 inh -5.12
O=C(NCCC(c1ccccc1)c1ccco1)c1cccs1 (stereo not given)	none
CC(c1ccccc1)n1c(-c2ccc(Cl)cc2)n[nH]c1=S (stereo not given)	hERG rescue 7.8
Cc1cccc2sc(NC(=O)CN(C)S(=O)(=O)c3ccc(Br)s3)nc12	KCNK3 block -9.9
O=C(c1ccco1)N1CCN=C1SCc1ccc(F)cc1	KCNQ1 pot 39
O=c1[nH]sc2ccccc12	KCNQ1 pot 13
Cc1cc(C(=O)N2CCCC(C(=O)c3ccc(Cl)cc3C)C2)no1 (stereo not given)	none
Clc1ccc(Nc2ccc(NCc3ccccc3)nn2)cc1	Kir21 inh -5.46
O=C(CSCC(=O)N1CCOCC1)Nc1nc(-c2ccccc2)cs1	none
CCCn1c(=O)c(C(=O)NCCCc2ccccc2)c(O)c2ccccc21	KCNQ1 inh 7
O=C(Nc1ccc(Cl)cc1)Nc1nnc(SCc2ccccc2)s1	KCNQ1 inh 6
CCOC(=O)C1C(C)=C(Nc2ccc(OC)cc2)C(=O)N1c1ccc(OC)cc1 (stereo not given)	none
CCOC(=O)[C@@H]1[C@H]2COc3ccccc3[C@@H]2N2C(=O)N(c3ccc(C)cc3)C(=O)[C@]12C	none
Cn1nnnc1SCC(=O)Nc1cc(S(=O)(=O)N2CCCC2)ccc1Cl	none
Cc1cc(Br)cc(/C=N/NC(=O)c2ccc3c(c2)OCO3)c1O	KCNQ1 inh 8
CC(=O)C1=NN(c2ccccc2)C(c2cccs2)N1c1ccccc1 (stereo not given)	KCNK9 block -7.58, KCNQ1 inh 8 (no result: KCNK3 block)
CCOC(=O)C1=NN(C(=O)c2ccco2)C2(CC2)C1	none
CC(C)(C)c1ccc(OCC(=O)Nc2cccc(S(=O)(=O)NC3=NCCCCC3)c2)cc1	none (no result: KCNK9 block, KCNQ1 pot, KCNQ1 inh, Kir21 inh, hERG rescue)
CCc1ccccc1NC(=S)NCCSc1ccc(Cl)cc1	none
O=C(NCCc1cccc(Cl)c1)c1ccc(OC2CCN(Cc3ccccn3)CC2)cc1	Kir21 inh -5.4
Cc1ccc(C(=O)NCCOc2ccc(Cl)cc2)cc1	none
O=C1NC(=O)/C(=C/c2cccc3ccccc23)S1	KCNQ1 inh 6
Cc1[nH]c2ccccc2c1C1=CC(=O)C=CC1=O	KCNK3 block -9.21 (no result: KCNK9 block, KCNQ1 pot, KCNQ1 inh, Kir21 inh, hERG rescue)
COc1cccc(NC(=O)CSc2c3c(nc4ccccc24)CCCC3)c1	Kir21 inh -5.8
COc1ccc(CCNC(=O)COC(=O)c2sc(C)nc2C)cc1	none (no result: KCNK9 block, KCNQ1 pot, KCNQ1 inh, Kir21 inh, hERG rescue)
CC1CCN(c2ccccc2NC(=O)c2ccc(C#N)cc2F)CC1	none
CC1CCN(C(=O)CN(c2ccc(Cl)c(C(F)(F)F)c2)S(C)(=O)=O)CC1	none
O=C(CSc1ccc(-c2ccc(Br)cc2)nn1)N1CCOCC1	hERG rescue 5.0
O=c1oc2cc(Cl)ccc2n1CSc1nc2ccccc2s1	KCNK9 block -6.6
C/C(=N\Oc1cccc(F)n1)c1ccc(Cl)cc1Cl	KCNQ1 inh 6
O=c1cc(-c2ccc(Cl)cc2)nc(N2CCN(c3ccccc3)CC2)[nH]1	KCNK9 block -7.2
N#Cc1ccc(N2Cc3ccccc3C2=NC(=O)c2cccnc2Cl)cc1	none
